What all share (type): functional, cell-based
One assay concerns A-431. Description: In vitro cytotoxicity of compound against human A431 (epidermoid) cancer cell line after 72 hr of drug exposure. The following applies: A-431, 72 h. The method in brief:
(§1)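 Cytotoxicity was measured as an IC50 on a panel of human cancer lines: A431 (epidermoid), A549 (non-small-cell lung), MCF7 (breast) and MCF7-MDR (breast). The parent, unmodified taxoids were tested on the same lines.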

A further assay deals with A549. Nature of the assay: In vitro cytotoxicity of compound against human A549 (non small cell lung) cancer cell line after 72 hr of drug exposure. The following applies: A549, 72 h. Summed up:
as §1

The next assay concerns NCI/ADR-RES. Nature of the assay: In vitro cytotoxicity of compound against human MCF-7-MDR (breast) cancer cell line after 72 hr of drug exposure. The method in brief:
as §1

For the molecule `CCC(=O)O[C@H]1C(=O)[C@]2(C)[C@@H](OC(=O)CCSSC)C[C@H]3OC[C@@]3(OC(C)=O)[C@H]2[C@H](OC(=O)c2ccccc2)[C@]2(O)C[C@H](OC(=O)[C@H](O)[C@H](C=C(C)C)NC(=O)OC(C)(C)C)C(C)=C1C2(C)C`, the IC50 in the assay with A-431 worked out at 2 nM.
Regarding `CCC(=O)O[C@H]1C(=O)[C@@]2(C)[C@H]([C@H](OC(=O)c3ccccc3)[C@]3(O)C[C@H](OC(=O)[C@H](O)[C@H](C=C(C)C)NC(=O)OC(C)(C)C)C(C)=C1C3(C)C)[C@]1(OC(C)=O)CO[C@@H]1C[C@@H]2O`, the half-maximal inhibitory concentration (IC50) in the assay with A549 stood at 0.1 nM; in the assay with A-431, 0.09 nM; with NCI/ADR-RES, 2.2 nM.
As for `CCC(=O)O[C@H]1C(=O)[C@@]2(C)[C@H]([C@H](OC(=O)c3ccccc3)[C@]3(O)C[C@H](OC(=O)[C@H](OC(=O)CCSSC)[C@H](C=C(C)C)NC(=O)OC(C)(C)C)C(C)=C1C3(C)C)[C@]1(OC(C)=O)CO[C@@H]1C[C@@H]2O`, the IC50 with A549 was 0.9 nM; in the assay on A-431, more than 3 nM.
Consider `CSSCCC(=O)O[C@H]1C(=O)[C@@]2(C)[C@H]([C@H](OC(=O)c3ccccc3)[C@]3(O)C[C@H](OC(=O)[C@H](O)[C@H](C=C(C)C)NC(=O)OC(C)(C)C)C(C)=C1C3(C)C)[C@]1(OC(C)=O)CO[C@@H]1C[C@@H]2O`, for which the values for the IC50 in the assay on A549 and in the assay on A-431 were 0.8 nM and 0.5 nM, respectively.
In the same order, the values of `CSSc1cccc(C(=O)O[C@H]2[C@@H]3[C@]4(OC(C)=O)CO[C@@H]4C[C@H](O)[C@@]3(C)C(=O)[C@H](OC(C)=O)C3=C(C)[C@@H](OC(=O)[C@H](O)[C@H](C=C(C)C)NC(=O)OC(C)(C)C)C[C@]2(O)C3(C)C)c1` are more than 3 nM and more than 3 nM.
Regarding `CSSCC(=O)O[C@H]1C(=O)[C@@]2(C)[C@H]([C@H](OC(=O)c3ccccc3)[C@]3(O)C[C@H](OC(=O)[C@H](O)[C@H](C=C(C)C)NC(=O)OC(C)(C)C)C(C)=C1C3(C)C)[C@]1(OC(C)=O)CO[C@@H]1C[C@@H]2O`, the IC50 in the assay on A549 was 0.8 nM; in the assay with A-431 it was 0.7 nM.
`CSSCCC(=O)O[C@H]1C[C@H]2OC[C@@]2(OC(C)=O)[C@H]2[C@H](OC(=O)c3ccccc3)[C@]3(O)C[C@H](OC(=O)[C@H](O)[C@H](C=C(C)C)NC(=O)OC(C)(C)C)C(C)=C([C@@H](OC(=O)N4CCOCC4)C(=O)[C@]12C)C3(C)C` registered an IC50 in the assay on A-431 of more than 3 nM.
As for `CC(=O)O[C@H]1C(=O)[C@@]2(C)[C@H]([C@H](OC(=O)c3ccccc3)[C@]3(O)C[C@H](OC(=O)[C@H](O)[C@@H](NC(=O)c4ccccc4)c4ccccc4)C(C)=C1C3(C)C)[C@]1(OC(C)=O)CO[C@@H]1C[C@@H]2O` [PACLITAXEL], the IC50 in the assay with NCI/ADR-RES was 299 nM.
For the molecule `CSSc1cccc(C(=O)O[C@H]2C(=O)[C@@]3(C)[C@H]([C@H](OC(=O)c4ccccc4)[C@]4(O)C[C@H](OC(=O)[C@H](O)[C@H](C=C(C)C)NC(=O)OC(C)(C)C)C(C)=C2C4(C)C)[C@]2(OC(C)=O)CO[C@@H]2C[C@@H]3O)c1`, the IC50 with A549 and with A-431 was more than 3 nM each time.

As a reminder, the IC50 is the concentration at which inhibition is half-maximal. A lower IC50 goes with greater potency.

Values taken from ChEMBL document CHEMBL1135685, “Tumor-specific novel taxoid-monoclonal antibody conjugates” (J Med Chem, 2002).
